ChEMBL document CHEMBL1765073, “Synthesis and structure-activity relationship studies of urea-containing pyrazoles as dual inhibitors of cyclooxygenase-2 and soluble epoxide hydrolase” (J Med Chem, 2011)
The source made the active and inactive calls. No cut-off for these calls is given here.

Assays:
[1] = target: T1, Prostaglandin G/H synthase 1 (Ovis aries) (UniProt P05979); assay: Inhibition of ovine COX-1 at 100 uM after 2 mins by fluorescence assay
T1 sequence (whole entry): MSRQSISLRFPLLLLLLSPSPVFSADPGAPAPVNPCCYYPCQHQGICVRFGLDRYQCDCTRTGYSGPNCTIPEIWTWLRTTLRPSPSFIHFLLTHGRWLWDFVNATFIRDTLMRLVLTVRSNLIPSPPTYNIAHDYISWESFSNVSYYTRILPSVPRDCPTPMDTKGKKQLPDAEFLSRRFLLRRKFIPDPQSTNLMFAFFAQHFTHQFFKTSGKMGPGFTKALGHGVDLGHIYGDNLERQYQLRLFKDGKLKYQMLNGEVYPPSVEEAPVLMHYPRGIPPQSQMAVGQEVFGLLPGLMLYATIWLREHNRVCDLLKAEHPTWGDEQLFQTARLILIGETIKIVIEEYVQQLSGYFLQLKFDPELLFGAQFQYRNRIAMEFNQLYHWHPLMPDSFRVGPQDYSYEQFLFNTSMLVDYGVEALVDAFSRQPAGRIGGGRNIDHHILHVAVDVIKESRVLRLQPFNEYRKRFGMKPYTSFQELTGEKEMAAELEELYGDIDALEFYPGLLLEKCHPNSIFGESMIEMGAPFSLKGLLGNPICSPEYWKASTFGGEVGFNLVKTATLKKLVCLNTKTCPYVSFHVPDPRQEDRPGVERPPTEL
Summary of the method: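 Ovine COX-1 was tested in a fluorescent kit assay in 100 mM Tris-HCl, pH 8.0, with heme and ADHP substrate. Inhibitor was added at a final 100 µM, then the reaction was started with arachidonic acid for 2 min at room temperature. Resorufin was read at ex 535/em 590 nm, and % inhibition was taken against a no-inhibitor control.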

Rattus norvegicus [2] = assay: Antiallodynic activity in Sprague-Dawley rat von Frey hair mechanically-stimulated inflammatory pain model assessed as reversal of LPS-induced decrease in paw withdrawal latency at 10 mg/kg, sc administered 60 mins before LPS challenge
[3] = target: T2, Polyunsaturated fatty acid 5-lipoxygenase (Homo sapiens) (UniProt P09917); assay: Inhibition of human 5-lipoxygenase at 10 uM
T2 sequence (whole entry): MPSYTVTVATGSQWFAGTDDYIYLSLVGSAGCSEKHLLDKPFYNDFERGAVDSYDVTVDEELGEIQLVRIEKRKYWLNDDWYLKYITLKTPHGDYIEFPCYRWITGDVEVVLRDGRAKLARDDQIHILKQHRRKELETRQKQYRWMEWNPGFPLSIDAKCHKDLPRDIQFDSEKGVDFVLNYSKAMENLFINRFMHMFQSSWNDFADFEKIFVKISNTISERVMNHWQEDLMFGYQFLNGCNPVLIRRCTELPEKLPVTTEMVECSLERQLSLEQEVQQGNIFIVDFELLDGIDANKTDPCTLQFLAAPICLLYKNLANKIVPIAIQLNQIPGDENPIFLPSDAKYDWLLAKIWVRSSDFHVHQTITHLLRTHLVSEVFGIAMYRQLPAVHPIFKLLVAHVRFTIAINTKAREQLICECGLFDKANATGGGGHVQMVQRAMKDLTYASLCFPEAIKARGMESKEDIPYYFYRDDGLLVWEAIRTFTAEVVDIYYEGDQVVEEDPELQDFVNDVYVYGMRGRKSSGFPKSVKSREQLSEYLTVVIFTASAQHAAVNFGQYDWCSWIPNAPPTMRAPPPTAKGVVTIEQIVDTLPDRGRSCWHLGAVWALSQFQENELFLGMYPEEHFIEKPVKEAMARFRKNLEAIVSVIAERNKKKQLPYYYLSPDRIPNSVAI

[4] = Half life in Sprague-Dawley rat at 1 mg/kg, po; format: ADME, organism-based; set-up: dose 1 mg/kg, route oral; details: in vivo
Summary of the method: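 Male Sprague-Dawley rats (8 weeks, 250–300 g, n = 4) were dosed orally at 1 mg/kg in oleic-ester-rich triglyceride with 10% PEG 400. Tail-vein blood (10 µL) was taken at 0–24 h, mixed with water and stored at −80 °C. Drug was quantified by LC/MS/MS, and t1/2 came from non-compartmental analysis of each rat.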

Rattus norvegicus [5] = assay: Toxicity in Sprague-Dawley rat von Frey hair mechanically-stimulated […] pain model assessed as acute observable symptoms of toxicity at 10 mg/kg, sc after 9 hrs; format: organism-based; set-up: dose 10 mg/kg, route subcutaneous; details: in vivo
Summary of the method: (§1)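 Male Sprague-Dawley rats treated s.c. (10 mg/kg, PEG400 vehicle) in the LPS von Frey study were observed over nine hours on the test day. Animals were checked for behavioral changes and for acute signs such as lacrimation, porphyrin exudation, frozen or hunched posture, gasping or chattering.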

Rattus norvegicus [6] = assay: Toxicity in Sprague-Dawley rat von Frey hair mechanically-stimulated […] pain model assessed as overt signs of behavioral changes at 10 mg/kg, sc after 9 hrs; format: organism-based; set-up: dose 10 mg/kg, route subcutaneous; details: in vivo; summary of the method: as §1
U-937 = assay: Cytotoxicity against human U937 cells; format: cell-based

Row | Structure (SMILES) | inhibition [1] [%] | other results
1 | CS(=O)(=O)c1ccc(-n2nc(CCCNC(=O)Nc3cccc(C(F)(F)F)c3)cc2-c2ccccc2)cc1 | 6 | –
2 | CC(C)c1cccc(C(C)C)c1NC(=O)NCCCc1cc(-c2ccccc2)n(-c2ccc(S(N)(=O)=O)cc2)n1 | 6 | –
3 | CS(=O)(=O)c1ccc(-n2nc(CNC(=O)Nc3ccc(C(F)(F)F)cc3)cc2-c2ccccc2)cc1 | 11 | –
4 | Cc1ccc(-c2cc(C(F)(F)F)nn2-c2ccc(S(N)(=O)=O)cc2)cc1 | – | Activity (Rattus norvegicus [2]): Active; inhibition [3]: 80%
5 | NS(=O)(=O)c1ccc(-n2nc(CCCNC(=O)NC3CCCCCC3)cc2-c2ccccc2)cc1 | 10 | –
6 | NS(=O)(=O)c1ccc(-n2nc(CCCNC(=O)Nc3ccc(OC(F)(F)F)cc3)cc2-c2ccccc2)cc1 | 14 | half-life [4]: 12 h
7 | O=C(NC12CC3CC(CC(C3)C1)C2)N[C@H]1CC[C@H](Oc2ccc(C(=O)O)cc2)CC1 | 25 | Activity (Rattus norvegicus [2]): Active
8 | NS(=O)(=O)c1ccc(-n2nc(CCCNC(=O)Nc3ccccc3)cc2-c2ccccc2)cc1 | 16 | –
9 | NS(=O)(=O)c1ccc(-n2nc(CCCNC(=O)Nc3ccc(C(F)(F)F)cc3)cc2-c2ccccc2)cc1 | 23 | Activity (Rattus norvegicus [5]): Non-toxic; Activity (Rattus norvegicus [2]): Active; inhibition [3]: 83%; Activity (Rattus norvegicus [6]): Non-toxic; Activity (U-937): Non-toxic
10 | CS(=O)(=O)c1ccc(-n2nc(CNC(=O)Nc3ccc(OC(F)(F)F)cc3)cc2-c2ccccc2)cc1 | 10 | –
11 | NS(=O)(=O)c1ccc(-n2nc(CCNC(=O)Nc3cccc(C(F)(F)F)c3)cc2-c2ccccc2)cc1 | 22 | –
12 | CS(=O)(=O)c1ccc(-n2nc(CNC(=O)Nc3cccc(C(F)(F)F)c3)cc2-c2ccccc2)cc1 | 8 | –
13 | NS(=O)(=O)c1ccc(-n2nc(CCCNC(=O)NC34CC5CC(CC(C5)C3)C4)cc2-c2ccccc2)cc1 | 7 | –
14 | NS(=O)(=O)c1ccc(-n2nc(CCCNC(=O)Nc3ccc(Cl)cc3)cc2-c2ccccc2)cc1 | 15 | –

More lines, main results first:

Row | inhibition [1] [%] | Structure (SMILES) | other results
15 | 12 | Cc1ccc(-c2cc(CCCNC(=O)Nc3cccc(C(F)(F)F)c3)nn2-c2ccc(S(N)(=O)=O)cc2)cc1 | –
16 | 3 | CS(=O)(=O)c1ccc(-n2nc(CNC(=O)NC3CCCCCC3)cc2-c2ccccc2)cc1 | –
17 | 27 | NS(=O)(=O)c1ccc(-n2nc(CCCNC(=O)Nc3cccc(C(F)(F)F)c3)cc2-c2ccccc2)cc1 | –
18 | 13 | CS(=O)(=O)c1ccc(-n2nc(CNC(=O)NC34CC5CC(CC(C5)C3)C4)cc2-c2ccccc2)cc1 | –
19 | 2 | CC(C)(C)c1cc(CNC(=O)Nc2cccc(C(F)(F)F)c2)nn1-c1ccc(S(C)(=O)=O)cc1 | –
20 | 17 | NS(=O)(=O)c1ccc(-n2nc(CNC(=O)Nc3cccc(C(F)(F)F)c3)cc2-c2ccccc2)cc1 | –
21 | 34 | NS(=O)(=O)c1ccc(-n2nc(NC(=O)Nc3cccc(C(F)(F)F)c3)cc2-c2ccccc2)cc1 | –
